# Reference: ChEMBL document CHEMBL1687765, “NagZ inactivation prevents and reverts beta-lactam resistance, driven by AmpD and PBP 4 mutations, in Pseudomonas aeruginosa” (2010)
# Calls of active or inactive are those of the source. The calls are words filed in the database; no cut-off is given here.
# Assays:
# [1] = test system: Pseudomonas aeruginosa; assay: Antimicrobial activity against Pseudomonas aeruginosa PAO1 by broth microdilution method; assay type: functional
# Method in brief: (§1)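 Broth microdilution MICs of ceftazidime, aztreonam and piperacillin in 100 μl cation-adjusted Mueller-Hinton broth, with or without NagZ inhibitor PUGNAc at 0.5 mM or 5 mM; measurements in triplicate.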
# [2] = test system: Pseudomonas aeruginosa; assay: Antimicrobial activity against ampD::lox, ampDh2::lox,ampDh3::lox and nagZ::lox gene-deficient Pseudomonas aeruginosa PAO1 by Etest method in presence of beta-lactamase inhibitor Tazobactam; assay type: functional
# Method in brief: (§2)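 MICs on Mueller-Hinton agar by Etest strips (piperacillin-tazobactam among the agents tested), per manufacturer's instructions.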
# [3] = test system: Pseudomonas aeruginosa; assay: Antimicrobial activity against dacB::lox gene-deficient Pseudomonas aeruginosa PAO1 by Etest method in presence of beta-lactamase inhibitor Tazobactam; assay type: functional
# Method in brief: (§3)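 MICs read from Etest strips on Mueller-Hinton agar per manufacturer's instructions; agents ceftazidime, cefepime, aztreonam, piperacillin, piperacillin-tazobactam, imipenem and meropenem.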
# [4] = test system: Pseudomonas aeruginosa; assay: Antimicrobial activity against ampD::lox gene-deficient Pseudomonas aeruginosa PAO1 harboring dacB gene by broth microdilution method; assay type: functional; method in brief: as §1
# [5] = test system: Pseudomonas aeruginosa; assay: Antimicrobial activity against Pseudomonas aeruginosa PAO1 by broth microdilution method in presence of 5 mM NagZ inhibitor PUGNAc; assay type: functional; method in brief: as §1
# [6] = test system: Pseudomonas aeruginosa; assay: Antimicrobial activity against ampD::lox gene-deficient Pseudomonas aeruginosa PAO1 by broth microdilution method in presence of 5 mM NagZ inhibitor PUGNAc; assay type: functional; method in brief: as §1
# [7] = test system: Pseudomonas aeruginosa; assay: Antimicrobial activity against Pseudomonas aeruginosa PAO1 by Etest method in presence of beta-lactamase inhibitor Tazobactam; assay type: functional; method in brief: as §3
# [8] = test system: Pseudomonas aeruginosa; assay: Antimicrobial activity against ampD::lox gene-deficient Pseudomonas aeruginosa PAO1 by broth microdilution method; assay type: functional; method in brief: as §1
# [9] = test system: Pseudomonas aeruginosa; assay: Antimicrobial activity against dacB::lox gene-deficient Pseudomonas aeruginosa PAO1 by broth microdilution method in presence of 5 mM NagZ inhibitor PUGNAc; assay type: functional; method in brief: as §1
# [10] = test system: Pseudomonas aeruginosa; assay: Antimicrobial activity against ampD::lox and nagZ::lox gene-deficient Pseudomonas aeruginosa PAO1 harboring dacB gene by Etest method in presence of beta-lactamase inhibitor Tazobactam; assay type: functional; method in brief: as §3
# [11] = test system: Pseudomonas aeruginosa; assay: Antimicrobial activity against ampD::lox gene-deficient Pseudomonas aeruginosa PAO1 harboring dacB gene by broth microdilution method in presence of 5 mM NagZ inhibitor PUGNAc; assay type: functional; method in brief: as §1
# [12] = test system: Pseudomonas aeruginosa; assay: Antimicrobial activity against nagZ::lox gene-deficient Pseudomonas aeruginosa PAO1 by Etest method in presence of beta-lactamase inhibitor Tazobactam; assay type: functional; method in brief: as §3
# [13] = test system: Pseudomonas aeruginosa; assay: Antimicrobial activity against ampC::lox gene-deficient Pseudomonas aeruginosa PAO1 by Etest method in presence of beta-lactamase inhibitor Tazobactam; assay type: functional; method in brief: as §3
# [14] = test system: Pseudomonas aeruginosa; assay: Antimicrobial activity against dacB::lox gene-deficient Pseudomonas aeruginosa PAO1 by broth microdilution method; assay type: functional; method in brief: as §1
# [15] = test system: Pseudomonas aeruginosa; assay: Antimicrobial activity against ampD::lox and nagZ::lox gene-deficient Pseudomonas aeruginosa PAO1 by Etest method in presence of beta-lactamase inhibitor Tazobactam; assay type: functional; method in brief: as §2
# [16] = test system: Pseudomonas aeruginosa; assay: Antimicrobial activity against dacB::lox and nagZ::lox gene-deficient Pseudomonas aeruginosa PAO1 by Etest method in presence of beta-lactamase inhibitor Tazobactam; assay type: functional; method in brief: as §2
# [17] = test system: Pseudomonas aeruginosa; assay: Antimicrobial activity against ampD::lox gene-deficient Pseudomonas aeruginosa PAO1 by Etest method in presence of beta-lactamase inhibitor Tazobactam; assay type: functional; method in brief: as §3
# [18] = test system: Pseudomonas aeruginosa; assay: Antimicrobial activity against dacB::lox gene-deficient Pseudomonas aeruginosa PAO1 by broth microdilution method in presence of 0.5 mM NagZ inhibitor PUGNAc; assay type: functional; method in brief: as §1
# [19] = test system: Pseudomonas aeruginosa; assay: Antimicrobial activity against ampR::lox gene-deficient Pseudomonas aeruginosa PAO1 by Etest method in presence of beta-lactamase inhibitor Tazobactam; assay type: functional; method in brief: as §3
# [20] = test system: Pseudomonas aeruginosa; assay: Antimicrobial activity against ampD::lox gene-deficient Pseudomonas aeruginosa PAO1 by broth microdilution method in presence of 0.5 mM NagZ inhibitor PUGNAc; assay type: functional; method in brief: as §1
# [21] = test system: Pseudomonas aeruginosa; assay: Antimicrobial activity against Pseudomonas aeruginosa PAO1 by broth microdilution method in presence of 0.5 mM NagZ inhibitor PUGNAc; assay type: functional; method in brief: as §1
# [22] = test system: Pseudomonas aeruginosa; assay: Antimicrobial activity against ampD::lox gene-deficient Pseudomonas aeruginosa PAO1 harboring dacB gene by broth microdilution method in presence of 0.5 mM NagZ inhibitor PUGNAc; assay type: functional
# Method in brief: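 MICs of ceftazidime, aztreonam and piperacillin determined by broth microdilution in cation-adjusted Mueller-Hinton broth, with 0.5 mM of the N-acetyl-β-glucosaminidase (NagZ) inhibitor PUGNAc added alongside the β-lactam and untreated controls run in parallel; all measurements performed in triplicate.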
# [23] = test system: Pseudomonas aeruginosa; assay: Antimicrobial activity against ampD::lox, ampDh2::lox and ampDh3::lox gene-deficient Pseudomonas aeruginosa PAO1 by Etest method in presence of beta-lactamase inhibitor Tazobactam; assay type: functional
# Method in brief: (§4)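 Etest strips on Mueller-Hinton agar, read per manufacturer's recommendations; P. aeruginosa PAO1 triple mutant deficient in ampD, ampDh2 and ampDh3 (lox deletions). Agents tested by Etest: ceftazidime, cefepime, aztreonam, piperacillin, piperacillin-tazobactam, imipenem, meropenem.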
# [24] = test system: Pseudomonas aeruginosa; assay: Antimicrobial activity against ampC::lox gene-deficient Pseudomonas aeruginosa PAO1 by Etest method; assay type: functional; method in brief: as §3
# [25] = test system: Pseudomonas aeruginosa; assay: Antimicrobial activity against ampD::lox and nagZ::lox gene-deficient Pseudomonas aeruginosa PAO1 by Etest method; assay type: functional; method in brief: as §3
# [26] = test system: Pseudomonas aeruginosa; assay: Antimicrobial activity against ampD::lox and nagZ::lox gene-deficient Pseudomonas aeruginosa PAO1 harboring dacB gene by Etest method; assay type: functional; method in brief: as §3
# [27] = test system: Pseudomonas aeruginosa; assay: Antimicrobial activity against nagZ::lox gene-deficient Pseudomonas aeruginosa PAO1 by Etest method; assay type: functional; method in brief: as §3
# [28] = test system: Pseudomonas aeruginosa; assay: Antimicrobial activity against Pseudomonas aeruginosa PAO1 by Etest method; assay type: functional; method in brief: as §3
# [29] = test system: Pseudomonas aeruginosa; assay: Antimicrobial activity against ampD::lox, ampDh2::lox and ampDh3::lox gene-deficient Pseudomonas aeruginosa PAO1 by Etest method; assay type: functional; method in brief: as §4
# [30] = test system: Pseudomonas aeruginosa; assay: Antimicrobial activity against dacB::lox gene-deficient Pseudomonas aeruginosa PAO1 by Etest method; assay type: functional; method in brief: as §3
# [31] = test system: Pseudomonas aeruginosa; assay: Antimicrobial activity against ampR::lox gene-deficient Pseudomonas aeruginosa PAO1 by Etest method; assay type: functional; method in brief: as §3
# [32] = test system: Pseudomonas aeruginosa; assay: Antimicrobial activity against ampD::lox gene-deficient Pseudomonas aeruginosa PAO1 by Etest method; assay type: functional; method in brief: as §3
# [33] = test system: Pseudomonas aeruginosa; assay: Antimicrobial activity against ampD::lox, ampDh2::lox,ampDh3::lox and nagZ::lox gene-deficient Pseudomonas aeruginosa PAO1 by Etest method; assay type: functional; method in brief: as §3
# [34] = test system: Pseudomonas aeruginosa; assay: Antimicrobial activity against ampD::lox gene-deficient Pseudomonas aeruginosa PAO1 harboring dacB gene by Etest method; assay type: functional; method in brief: as §3
# [35] = test system: Pseudomonas aeruginosa; assay: Antimicrobial activity against nagZ::lox gene-deficient Pseudomonas aeruginosa PAO1 at 1 ug/ml; assay type: functional, organism-based
# Method in brief: (§5)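 Population analysis: serial dilutions of overnight MH broth cultures plated on MH agar with 0, 0.5, 1, 2, 4, 8 or 16 μg/ml ceftazidime; colonies counted after 24 h as CFU at each concentration; triplicate, mean ± standard deviation.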
# [36] = test system: Pseudomonas aeruginosa; assay: Antimicrobial activity against Pseudomonas aeruginosa PAO1 at 1 ug/ml; assay type: functional, organism-based; method in brief: as §5
# [37] = test system: Pseudomonas aeruginosa; assay: Antimicrobial activity against dacB::lox and nagZ::lox gene-deficient Pseudomonas aeruginosa PAO1 by Etest method; assay type: functional; method in brief: as §3
SMILES,MIC [1] [µg/mL],MIC [4] [µg/mL],MIC [5] [µg/mL],MIC [6] [µg/mL],MIC [8] [µg/mL],MIC [9] [µg/mL],MIC [11] [µg/mL],MIC [14] [µg/mL],MIC [18] [µg/mL],MIC [24] [µg/mL],MIC [25] [µg/mL],MIC [26] [µg/mL],MIC [27] [µg/mL],MIC [28] [µg/mL],MIC [29] [µg/mL],MIC [30] [µg/mL],MIC [31] [µg/mL],MIC [32] [µg/mL],MIC [33] [µg/mL],MIC [34] [µg/mL],further results
CCN1CCN(C(=O)N[C@@H](C(=O)N[C@@H]2C(=O)N3[C@@H]2SC(C)(C)[C@@H]3C(=O)O)c2ccccc2)C(=O)C1=O [PIPERACILLIN],4,384,4,24,48,24,256,64,32,,,,,,,,,,,,MIC [2]: 8 µg/mL; MIC [3]: 64 µg/mL; MIC [7]: 2 µg/mL; MIC [10]: 16 µg/mL; MIC [12]: 2 µg/mL; MIC [13]: 2 µg/mL; MIC [15]: 3 µg/mL; MIC [16]: 3 µg/mL; MIC [17]: 32 µg/mL; MIC [19]: 4 µg/mL; MIC [20]: 24 µg/mL; MIC [21]: 4 µg/mL; MIC [22]: 256 µg/mL; MIC [23]: > 256 µg/mL
C[C@@H](O)[C@H]1C(=O)N2C(C(=O)O)=C(SCCNC=N)C[C@H]12 [IMIPENEM ANHYDROUS],,,,,,,,,,0.5,1,1,1,2,2,2,0.5,2,1.5,2,
CC(C)(O/N=C(\C(=O)N[C@@H]1C(=O)N2C(C(=O)[O-])=C(C[n+]3ccccc3)CS[C@H]12)c1csc(N)n1)C(=O)O [CEFTAZIDIME],2,96,2,4,8,6,64,24,8,1,2,4,1,1.5,32,24,2,8,3,96,Activity [35]: Active; Activity [36]: Active; MIC [20]: 4 µg/mL; MIC [21]: 2 µg/mL; MIC [22]: 64 µg/mL
CO/N=C(\C(=O)N[C@@H]1C(=O)N2C(C(=O)[O-])=C(C[N+]3(C)CCCC3)CS[C@H]12)c1csc(N)n1 [CEFEPIME],,,,,,,,,,1,1.5,3,1.5,1.5,,12,2,,3,48,
C[C@H]1[C@H](NC(=O)/C(=N\OC(C)(C)C(=O)O)c2csc(N)n2)C(=O)N1S(=O)(=O)O [AZTREONAM],3,32,3,3,6,3,24,12,4,2,,,4,,32,24,4,12,8,64,MIC [20]: 3 µg/mL; MIC [21]: 3 µg/mL; MIC [22]: 32 µg/mL
C[C@@H](O)[C@H]1C(=O)N2C(C(=O)O)=C(S[C@@H]3CN[C@H](C(=O)N(C)C)C3)[C@H](C)[C@H]12 [MEROPENEM],,,,,,,,,,0.25,0.5,0.5,0.38,0.38,1,0.5,0.25,1,1,1.5,MIC [37]: 0.38 µg/mL
